SF1 activator = SF-1 (human) activation | Q13285 | CHO-K1 Gal4-SF-1 LBD luciferase reporter; % increase over DMSO SF-1-specific signal | activation, % at 10 µM | actives 1.9% (n = 65,000);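 active = activation above the mean activation of all tested compounds plus 3 SD, cut at about 50% in these data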
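Compound – one dose, 10 µM compound, 1% DMSO · Test system – transient Gal4-SF-1 LBD reporter, CHO-K1 · Input – 4,000 cells in each well · Read-out basis – percent activation relative to DMSO median and mock-transfected background · Replicates – single measurement per compound · Technique – steady-glow luciferase luminescence, read after 15 min reagent incubation · Timing – 20 h compound treatment, 37 °C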
M1 antagonist = antagonists of rat M1 muscarinic receptor; P08482; CHO-M1 cells, Fluo-4 calcium, ACh EC80 antagonist mode; hits give low values; B-score at 10 µM; actives 3.4% (n = 64,000); AID 628;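 active = calcium fluorescence response, raw or row-and-column corrected B-score, differing from the plate sample mean either way at a set confidence level, mostly lower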
Target sequence (P08482 whole entry, looked up): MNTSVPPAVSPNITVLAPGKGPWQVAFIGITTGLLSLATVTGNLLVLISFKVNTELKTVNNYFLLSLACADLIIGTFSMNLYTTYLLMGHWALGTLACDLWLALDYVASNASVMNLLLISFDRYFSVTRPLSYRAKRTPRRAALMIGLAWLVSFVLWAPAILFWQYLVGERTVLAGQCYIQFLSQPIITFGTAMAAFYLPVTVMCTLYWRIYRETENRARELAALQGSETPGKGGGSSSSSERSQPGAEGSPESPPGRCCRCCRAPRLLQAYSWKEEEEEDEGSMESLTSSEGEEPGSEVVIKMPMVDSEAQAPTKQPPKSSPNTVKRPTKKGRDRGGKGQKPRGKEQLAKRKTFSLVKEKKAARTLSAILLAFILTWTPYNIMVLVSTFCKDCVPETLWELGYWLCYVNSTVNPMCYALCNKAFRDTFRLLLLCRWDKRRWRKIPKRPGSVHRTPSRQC
D1 allo mod = D1 dopamine receptor (human) allosteric modulation | B-score at 10 µM | actives 5.9% (n = 58,000) | HEK293 D1, CRE-luciferase, dopamine EC30 potentiation; actives deviate in either direction;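 active = luminescence count or its row- and column-corrected plate score outside the 99.7% band of the plate's sample wells, on either side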
M1 ag = activates the M1 muscarinic receptor; actives 3% (n = 64,000); B-score at 10 µM; CHO-M1 cells, Fluo-4 calcium fluorescence, agonist mode; hits give high values; AID 626;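 active = fluorescence rise, raw or as B-score row- and column-corrected plate score, outside the 99.7% band of its plate's samples, either direction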
HePTP inh = human HePTP phosphatase inhibition | recombinant HePTP phosphatase activity, OD absorbance | inhibition, % at 20 µM | actives 0.64% (n = 110,000) | AID 521; in the data active = inhibition above about 50%; inconclusive = no clear call, values can overlap the other calls
RORa activator = activates the human nuclear receptor RORA. CHO-K1 Gal4-RORA LBD luciferase reporter, luminescence; percent increase over mock-subtracted basal signal. P35398. activation, % at 10 µM. actives 1.5% (n = 65,000). AID 560;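 active = activation above the mean of all tested compounds plus 3 SD, cut at about 49% in these data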
M1 agonist conf = confirmation of rat M1 muscarinic receptor agonists. shares compounds with M1 ag. CHO-M1 cells, Fluo-4 calcium fluorescence, agonist mode; actives lie on both sides. fluorescence change (max-min) at 10 µM. actives 19% (n = 1,700);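 active = fluorescence change differs from the solvent-only DMSO control mean at a set confidence level in both duplicate runs; inconclusive = differs from solvent-only control mean in just one of two runs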;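 also: an EC20 dose of acetylcholine follows compound addition during the same imaging run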
M4 ag counter = rat M4 muscarinic agonism, M1 counter-screen | shares compounds with M1 ag | CHO M4/Gqi5 cells, Fluo-4 calcium fluorescence, agonist mode; actives lie on both sides | fluorescence change (max-min) at 10 µM | actives 9% (n = 1,700) | AID 1741;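 active = fluorescence change differing from the plate's solvent-only control wells at 99.7% confidence in both duplicates, whether higher or lower; inconclusive = differs from solvent controls in only one of two duplicates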
Large screens that a line does not name were inactive (follow-up assays come after a bar, where shown). In the library only some 8.2% were active in any assay of this set; here they are far more common.

CCn1c(C(=O)N2CCC(C(=O)N3CCN(c4ccccn4)CC3)CC2)cc2sccc21	M1 ag 2.5 | M1 agonist conf inactive | M4 ag counter inconclusive
c1ccc(CN2CCN(c3ncnc4c3[nH]c3ccccc34)CC2)cc1	M1 antagonist -2.7, D1 allo mod -4.9, M1 ag 3.9 | M1 agonist conf inactive | M4 ag counter inconclusive
CCCCc1nnc(NC(=O)CCN2C(=O)/C(=C/c3ccccc3)SC2=S)s1	none (no result: SF1 activator, M1 antagonist, D1 allo mod, M1 ag, RORa activator)
O=C(Nc1ccccc1)N1CCC(c2nc(-c3ccc(S(=O)(=O)N4CCOCC4)cc3)no2)CC1	none
Cn1c(CO)nc2cc(N)ccc21	none
O=C(Nc1cccc2nsnc12)c1cccc([N+](=O)[O-])c1	none (no result: SF1 activator, M1 antagonist, D1 allo mod, M1 ag, RORa activator)
N#CC(C(=O)NC1CCCCC1)c1nc2ccccc2nc1N1CCN(c2ccc(F)cc2)CC1 (stereo not given)	M1 ag 14 | M1 agonist conf 241 | M4 ag counter inconclusive
CCC(=O)c1cc(F)c(N2CCN(C(=O)Cc3ccccc3)CC2)cc1C	M1 antagonist -1.2, M1 ag 2.7 (no result: HePTP inh) | M1 agonist conf inactive | M4 ag counter inactive
Cn1c(C(=O)NC2CCCCC2)cc2sccc21	none
c1ccc(-c2n[nH]c3ccccc23)cc1	none
COc1cc(OC)cc(-c2cc(NC(C)=O)n[nH]2)c1	none
CCCC(=O)c1ccc(N2CCN(C(=O)c3ccccc3)CC2)c(F)c1	M1 ag 4.1 | M1 agonist conf inactive | M4 ag counter inactive
CC(N=c1ccccn1C(=O)Nc1ccc(Cl)cc1)c1ccco1 (stereo not given)	M1 ag 4 | M1 agonist conf -30 | M4 ag counter inconclusive
O=C(Nc1ccc(N2CCCCC2)c(Cl)c1)c1sc2ccccc2c1Cl	none (no result: SF1 activator, M1 antagonist, D1 allo mod, M1 ag, RORa activator)
Cc1cccc2cc3c(NC(=O)C(C)C)nn(C)c3nc12	M1 antagonist -15.4, M1 ag 12.2 | M1 agonist conf inactive | M4 ag counter inactive
CC(C)OC(=O)C1C2C=CC3(CN(C(C)c4ccc(Br)cc4)C(=O)C13)O2 (stereo not given)	none
COc1ccc(C2C(C(=O)OC3CCCCC3)=C(C)NC3=C2C(=O)CCC3)c(OC)c1 (stereo not given)	none (no result: SF1 activator, M1 antagonist, D1 allo mod, M1 ag, RORa activator)
CCOC(=O)N1CCN(C(=O)CSc2nc3ccccc3c(=O)n2-c2ccccc2)CC1	M1 ag 3.8 | M1 agonist conf inconclusive | M4 ag counter inconclusive
Cc1cccc(NC(=O)/C(=C\c2ccccc2Cl)NC(=O)c2ccccc2)c1	none (no result: SF1 activator, M1 antagonist, D1 allo mod, M1 ag, RORa activator)
C=CCNc1nc(-c2ccc(C)cc2C)cs1	none (no result: SF1 activator, M1 antagonist, D1 allo mod, M1 ag, RORa activator)
CCC(Sc1nnc(-c2ccc(C)c(Cl)c2)n1CC)C(=O)Nc1nccs1 (stereo not given)	M1 ag 5.2 | M1 agonist conf inactive | M4 ag counter inactive
CCOC(=O)CNC(=O)CSc1nnc(-c2ccco2)n1N	M1 ag 2.3 | M1 agonist conf -27 | M4 ag counter -89
COc1cccc(N2CCN(c3ncnc4c3[nH]c3ccccc34)CC2C)c1 (stereo not given)	M1 antagonist -3.4, M1 ag 11 (no result: D1 allo mod) | M1 agonist conf inconclusive | M4 ag counter inactive
Cc1ccc(C(=O)CC2(O)C(=O)N(Cc3ccc4c(c3)OCO4)c3ccccc32)cc1 (stereo not given)	M1 ag 59 | M1 agonist conf inactive | M4 ag counter inactive
CC(=O)N1C(=O)C(=C2C=C(C)OC(C)=C2)c2ccccc21	M1 ag 28 | M1 agonist conf inconclusive | M4 ag counter inactive
COc1ccc(NC(=O)C2Cc3ccccc3CN2C(=O)c2ccccc2)cn1 (stereo not given)	M1 ag 16 | M1 agonist conf inconclusive | M4 ag counter inconclusive
CCCCOC(=O)C(C#N)c1nc2ccccc2nc1N1CCN(Cc2ccc3c(c2)OCO3)CC1 (stereo not given)	M1 ag 14 | M1 agonist conf inactive | M4 ag counter inactive
COc1cccc(C2CC(C(F)(F)F)n3ncc(C(=O)O)c3N2)c1 (stereo not given)	none
Cc1ccc(Cn2nnc3c(=O)[nH]c(C4CCN(S(=O)(=O)c5ccc(F)cc5)CC4)nc32)cc1	none
O=C(NCCCN1CCCC1=O)NC12CC3CC(CC(C3)C1)C2	M1 ag 5.7 | M1 agonist conf inactive | M4 ag counter inactive
CCOC(=O)C1CCCN(c2nc3ccccc3nc2C(C#N)C(=O)OCCOC)C1 (stereo not given)	M1 ag 6.8 | M1 agonist conf inactive | M4 ag counter inactive
COC(=O)c1ccc(CSc2nnc3c(Cl)cc(Cl)cn23)o1	none
Cc1ccc(/C=N/NC(=O)CSc2nc3ccccc3[nH]2)o1	none (no result: SF1 activator, M1 antagonist, D1 allo mod, M1 ag, RORa activator)
CN(C)c1nc(SCCOC(=O)COc2ccc(Cl)cc2Cl)nc(N(C)C)n1	M1 ag 2 | M1 agonist conf inactive | M4 ag counter inconclusive
COc1ccc(N2CCN(C(=O)C3CCCN(S(=O)(=O)c4cccc5cccnc45)C3)CC2)cc1 (stereo not given)	none
COc1ccc(N2C(=O)/C(=C\c3cc(OC)ccc3OC)SC2=S)cc1	none (no result: SF1 activator, M1 antagonist, D1 allo mod, M1 ag, RORa activator)
CCOc1cccc(C(=O)Nc2nc(-c3ccc(S(=O)(=O)N4CCOCC4)cc3)cs2)c1	M1 ag 3.7 | M1 agonist conf inactive | M4 ag counter inactive
CCCn1nnnc1SCC(=O)c1ccc2c(c1)OCCO2	none
COC(=O)c1ccc(C(=O)OC)c(NC(=O)C(C)Oc2ccc(Cl)cc2C)c1 (stereo not given)	none (no result: SF1 activator, M1 antagonist, D1 allo mod, M1 ag, RORa activator)
O=C(Cn1cc2c(n1)CCCCC2)NCc1cccs1	none
O=C(NCC(=O)N(c1ccccc1)C(C(=O)NC1CCCCC1)c1ccncc1)c1ccco1 (stereo not given)	M1 ag 2.5 (no result: D1 allo mod) | M1 agonist conf inactive | M4 ag counter inconclusive
Cc1ccc2c(c1)[nH]c1c(N3CCN(Cc4ccccc4)CC3)ncnc12	M1 antagonist -3.1, M1 ag 3.9 | M1 agonist conf inactive | M4 ag counter inconclusive
O=C(O)Cn1c(CC(=O)N2CCCC2)nc2ccccc21	none
O=[n+]1cc(-c2cc3ccccc3o2)n([O-])c2c1CCCC2	none (no result: D1 allo mod)
COc1ccc(N2C(=O)CC(Sc3nc(C)c4c(n3)CCCC4)C2=O)cc1 (stereo not given)	M1 ag 2.2 | M1 agonist conf inactive | M4 ag counter inactive
Cc1cc(N2CCOCC2)n2nc(-c3cccc(F)c3)cc2n1	none
N#CC(C(=O)OC1CCCCC1)c1nc2ccccc2nc1N1CCOCC1 (stereo not given)	M1 antagonist 4.8, M1 ag 72 | M1 agonist conf inactive | M4 ag counter inactive
